KCNQ1 inh – inhibitors of human KCNQ1 potassium channel | 1.3% of 310,000 active | P51787 | AID 2642 | CHO-K1 KCNQ1, FluxOR thallium flux fluorescence; active compounds read high | B-score at 10 µM;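 active = compounds whose thallium flux B-score, printed positive for inhibition, exceeds three library SD while starting fluorescence stays within three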;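 also: channel opened by potassium depolarization with thallium stimulus after 20 min compound exposure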
hERG protect – hERG (human) protection from proarrhythmic block; Q12809; CHO-hERG, FluxOR thallium flux, dofetilide IC70 present; activation (rescue from dofetilide block), less the hit threshold, % at 10 µM; 0.51% of 310,000 active;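 active = activation above the mean of controls blocked by dofetilide plus 5 SD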;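 also: thallium influx through hERG after potassium depolarization seen as dye fluorescence rise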
KCNQ1 act – human KCNQ1 channel potentiation or activation | P51787 | CHO-K1 KCNQ1, thallium flux FluxOR fluorescence; active compounds read high | B-score at 10 µM | 0.35% of 310,000 active | AID 2648;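 active = fluorescence ratio B-score, a plate-corrected score, at least three library SD, with initial intensity B-score within 5 SD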
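Assay system: stable KCNQ1 CHO-K1 line; medium: assay buffer, equal DMSO in all wells; timing: 90 min dye loading and 20 min compound exposure, both at room temperature; technique: kinetic FluxOR thallium fluorescence, 10-s 1-Hz baseline, 110-s post-stimulus read; read-out basis: B score of baseline-normalized fluorescence ratio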
AI-2 QS mod – modulates the Vibrio harveyi AI-2 quorum sensing system; AID 2094; activity change, % at 7.5 µM; Vibrio harveyi JMH597 AI-2 luminescence/OD600 ratio, 9 h; active compounds read low; strain lacks LuxN and CqsS sensors; 0 = neutral-control median; 0.4% of 300,000 active; in the data active = activity change below about -75%, passing the limit was not always enough; inconclusive = no clear call, values can overlap the other calls;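 also: luminescence divided by OD600 gain over 9 h not by final OD600 alone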
Cl transport mod – KCC2 (human) Cl- transport modulation; 2.2% of 190,000 active; Q9H2X9; B-score of Tl+ flux slope (higher = more flux/activation; lower = inhibition) at 10 µM; KCC2 cells, thallium flux FluoZin-2 fluorescence; AID 1456;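 active = thallium flux slope and its plate-corrected score both differing from the plate sample mean at a set confidence after two filtering rounds, in either direction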;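 also: slope of fluorescence scaled to starting intensity during 10 to 20 s after thallium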
Target sequence (Q9H2X9 whole entry, looked up): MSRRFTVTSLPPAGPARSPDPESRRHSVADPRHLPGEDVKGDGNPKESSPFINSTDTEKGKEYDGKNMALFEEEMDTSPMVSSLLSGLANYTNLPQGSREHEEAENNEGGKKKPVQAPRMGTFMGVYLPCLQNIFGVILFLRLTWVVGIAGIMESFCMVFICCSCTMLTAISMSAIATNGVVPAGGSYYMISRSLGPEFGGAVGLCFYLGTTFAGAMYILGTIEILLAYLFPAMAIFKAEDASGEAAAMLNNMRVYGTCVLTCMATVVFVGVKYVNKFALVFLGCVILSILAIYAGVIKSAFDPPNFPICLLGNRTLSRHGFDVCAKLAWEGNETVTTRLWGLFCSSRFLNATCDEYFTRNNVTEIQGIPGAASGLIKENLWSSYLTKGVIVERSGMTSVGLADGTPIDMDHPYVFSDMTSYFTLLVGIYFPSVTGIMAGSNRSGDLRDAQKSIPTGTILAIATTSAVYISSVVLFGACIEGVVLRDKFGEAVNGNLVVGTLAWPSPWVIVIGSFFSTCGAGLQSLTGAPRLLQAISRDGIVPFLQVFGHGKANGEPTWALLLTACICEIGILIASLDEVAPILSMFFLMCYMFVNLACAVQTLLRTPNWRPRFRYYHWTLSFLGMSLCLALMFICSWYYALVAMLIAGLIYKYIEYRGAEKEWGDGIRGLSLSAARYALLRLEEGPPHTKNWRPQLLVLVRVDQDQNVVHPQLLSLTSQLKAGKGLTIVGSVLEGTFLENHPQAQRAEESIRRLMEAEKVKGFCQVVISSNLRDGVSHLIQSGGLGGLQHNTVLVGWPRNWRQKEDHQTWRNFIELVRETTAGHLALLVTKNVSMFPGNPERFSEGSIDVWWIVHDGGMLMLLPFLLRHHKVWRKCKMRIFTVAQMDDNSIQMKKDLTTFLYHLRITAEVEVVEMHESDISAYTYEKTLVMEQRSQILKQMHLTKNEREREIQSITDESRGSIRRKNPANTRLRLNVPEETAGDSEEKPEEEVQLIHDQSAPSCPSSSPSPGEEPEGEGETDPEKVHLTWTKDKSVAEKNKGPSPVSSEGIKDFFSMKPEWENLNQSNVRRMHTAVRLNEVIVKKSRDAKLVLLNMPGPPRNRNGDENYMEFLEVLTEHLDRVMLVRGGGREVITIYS
Mot1-301 SUMO – blocks SUMOylation pathway, rescuing yeast Mot1-301 growth; S. cerevisiae Mot1-301 growth rescue, ATP luminescence, 38.5C; percent above DMSO median, 100 means doubled; growth rescue, % at 18.8 µM; 1% of 320,000 active; AID 2716;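 active = every valid replicate shows activation above 250% relative to neutral control wells; inactive = the rest, any valid replicate at or below 250%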
JMH597 growth – retest: blocks Vibrio harveyi JMH597 growth; shares compounds with AI-2 QS mod; OD600 absorbance, 9 h; lacks LuxN and CqsS sensors; growth inhibition, % at 7.5 µM; 1% of 750 active;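 active = every replicate shows growth inhibition above 50%; inconclusive = at least half, but not all, replicates pass that cutoff; inactive = fewer than half of replicates pass it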
BB721 lum counter – retest counter-screen: lowers luminescence of constitutive-QS Vibrio harveyi BB721; AID 2727; inhibition, % at 7.5 µM; 9 h; shares compounds with AI-2 QS mod; 95% of 750 active;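 active = inhibition above about 80% in every replicate, not just on average, limit read from the data; inconclusive = at least half of replicates past the limit, but not all; inactive = fewer than half of replicates past the limit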
BB721 growth rt – retest Vibrio harveyi BB721 growth inhibition. shares compounds with AI-2 QS mod. OD600 absorbance, 9 h. growth inhibition, % at 7.5 µM. 3% of 750 active. AID 2728;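 active = every replicate shows growth inhibition above 50%; inconclusive = at least half but not all replicates above 50% inhibition; inactive = under half of replicates above 50% inhibition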
AI-2 QS JMH597 – Vibrio harveyi AI-2 signaling luminescence modulation – JMH597 strain, confirmation; 97% of 750 active; AID 2736; shares compounds with AI-2 QS mod; Vibrio harveyi JMH597 AI-2 quorum sensing luminescence, 9 h; luxN and CqsS knockout, AI-2 only; inhibition, % at 7.5 µM;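 active = every replicate shows more than 75% inhibition of signal versus neutral control wells; inconclusive = half to three quarters of replicates exceed 75% inhibition; inactive = fewer than half of replicates exceed 75% inhibition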
Numbers stand for hits; . = inactive; ? = inconclusive; / = not tested or not shown. Hits are enriched below; roughly 4.2% of the tested compounds scored in any of these assays.

SMILES | KCNQ1 inh | hERG protect | KCNQ1 act | AI-2 QS mod | Cl transport mod | Mot1-301 SUMO | JMH597 growth | BB721 lum counter | BB721 growth rt | AI-2 QS JMH597
CCCC1=Nc2cc(C(=O)N3CCCC3)ccc2Sc2ccc(C)cc21 | . | . | . | . | / | . | / | / | / | /
COc1ccc(CN2CC(=O)N(c3ccc(C)cc3C)C2=S)cc1OC | . | . | . | . | . | . | / | / | / | /
Cc1ccc(N=c2c([N+](=O)[O-])nn(-c3ccccc3)n2O)c(C)c1 | . | . | . | . | . | / | / | / | / | /
O=C(NCc1ccc(F)cc1)Nc1cccc(Cl)c1 | . | . | . | -94 | . | . | . | 98 | . | 99
CC1(C)NC(=O)N(CC(=O)OCC(=O)Nc2cc(S(=O)(=O)N3CCCCCC3)ccc2Cl)C1=O | . | . | . | . | . | . | / | / | / | /
Cc1ccc2sc(NC(=O)CN3C(=O)c4ccccc4C3=O)nc2c1C | . | . | . | -95 | . | . | . | 95 | . | 97
COc1cccc(C(=O)N2CCN(C3CCN(Cc4ccccc4)CC3)CC2)c1OC | . | . | . | . | . | . | / | / | / | /
COc1cccc(/C=C/C(=O)NCc2ccc3c(c2)OCO3)c1 | . | . | . | -86 | / | . | . | 95 | . | 96
O=C(NC1CCCCC1)C(c1ccccc1)N(C(=O)c1csnn1)C1CCCC1 (stereo not given) | . | . | . | . | / | . | / | / | / | /
O=C(CSc1ncc(-c2ccccc2)[nH]1)Nc1ccccc1 | . | . | . | -82 | . | . | . | 93 | . | 94
COc1ccc(CNC(=O)Nc2ccc(C)cc2)cc1 | . | . | . | -79 | . | . | . | 88 | . | 92
Cc1cc2[nH]c(=O)c(=O)[nH]c2cc1S(=O)(=O)Nc1cccc(Cl)c1 | . | . | . | . | / | . | / | / | / | /
CCCCc1nnc(NC(=O)c2ccc3[nH]c(=O)c(=O)[nH]c3c2)s1 | . | . | . | . | / | . | / | / | / | /
Cc1ccc(S(=O)(=O)Nc2ccc3[nH]c(=O)[nH]c3c2)c(C)c1 | . | . | . | . | . | . | / | / | / | /
COc1ccccc1CCNC(=O)CNC(=O)Cc1cccc2ccccc12 | . | . | . | . | / | . | / | / | / | /
O=C(O)c1ccc(N/N=C/C=C/c2ccccc2)cc1 | . | . | . | -84 | . | . | . | 98 | 63 | 98
NS(=O)(=O)c1ccc(NC(=O)CN2C(=O)c3ccccc3C2=O)cc1 | . | . | . | -84 | . | . | . | 93 | . | 96
COc1ccc(/C=N/NC(=O)c2ccc(N)cc2)cc1Cn1cc([N+](=O)[O-])cn1 | . | . | . | . | . | . | / | / | / | /
Cc1ccc(CNc2oc(-c3ccco3)nc2C#N)cc1 | . | . | . | -86 | / | . | . | 95 | . | 98
O=C(NCC1CCCN(Cc2ccc3nonc3c2)C1)c1cccc(C(F)(F)F)c1 (stereo not given) | . | . | . | . | . | . | / | / | / | /
CCc1ccccc1Oc1ccc(S(=O)(=O)N2CCN(C)CC2)cn1 | . | . | . | . | / | . | / | / | / | /
O=C(NCCc1c[nH]c2ccccc12)c1ccc2c(c1)OCO2 | . | . | . | -85 | / | . | . | 93 | . | 97
CN1CCN(c2ccccc2NC(=O)c2ccc(F)cc2)CC1 | . | . | . | . | . | . | / | / | / | /
COc1cccc(OCc2cc(C(=O)NCc3ccc4c(c3)OCO4)no2)c1 | . | . | . | ? | / | . | . | 92 | ? | 96
CCCCC(Br)C(=O)Nc1ccc(S(=O)(=O)Nc2cc(C)nc(C)n2)cc1 (stereo not given) | . | . | . | -86 | / | . | . | 88 | . | 90
SMILES | KCNQ1 inh | hERG protect | KCNQ1 act | AI-2 QS mod | Cl transport mod | Mot1-301 SUMO | JMH597 growth | BB721 lum counter | BB721 growth rt | AI-2 QS JMH597
CCOC(=O)c1cccc(NC(=S)NCc2ccc(C)cc2)c1 | . | . | . | -85 | . | . | . | 89 | . | 91
O=CN(/C=C1\Sc2ccccc2C1=O)Cc1ccccc1 | . | . | . | -90 | . | . | . | 96 | . | 97
N/C(=N\OC(=O)CC1CCCCC1)c1cccc(Br)c1 | . | . | . | -80 | / | . | . | 96 | . | 96
Cc1ccc(-c2cc(C(F)(F)F)c(C#N)c(SCC(=O)O)n2)cc1 | . | . | . | . | . | . | / | / | / | /
O=C(/C=C/c1ccco1)Nc1scc(-c2ccccc2)c1C(=O)O | . | . | . | . | / | . | / | / | / | /
CC(C)(C)C(=O)NC(=S)N1CCCC1 | . | . | . | . | . | . | / | / | / | /
COc1ccc(NC(=O)c2cc(C)cc(C)c2)cc1S(=O)(=O)N1CCCCC1 | / | / | / | / | / | . | / | / | / | /
CC(=O)c1cccc(OCc2cc(C(=O)N(C)Cc3cnccn3)no2)c1 | . | . | . | ? | / | . | . | 92 | . | 95
CCOC(=O)c1c(NC(=S)N2CCCCC2)sc2c1CCN(C(=O)OCC)C2 | . | . | . | . | . | . | / | / | / | /
Cc1ccc(CNc2ccc3c(c2)ncn3C)cc1 | . | . | . | -82 | . | . | . | 91 | . | 95
Cc1cc(N/N=C/c2ccccc2)nc(NCc2ccccc2)n1 | . | . | . | . | . | . | / | / | / | /
CCN(CC(=O)Nc1c(F)cccc1F)C(=O)c1ccc(OCc2c(C)noc2C)cc1 | / | / | / | / | / | . | / | / | / | /
CCc1ccc(NC(=O)CCc2ccc(CC)o2)cc1 | . | . | . | ? | / | . | . | . | . | 88
COc1ccc(Cc2nnc(CCc3ccccc3)s2)cc1 | . | . | . | ? | / | . | . | 78 | . | 86
O=C(Nc1cc(Sc2ccccn2)cc([N+](=O)[O-])c1)c1ccc(Cl)cc1 | . | . | . | . | . | . | / | / | / | /
CCOC(=O)c1c(NC(=O)CN2CCN(C(=O)c3ccco3)CC2)sc(C)c1C | . | . | . | . | / | . | / | / | / | /
CCCn1nnc(NC(=S)NC(=O)C(C)(C)C)n1 | . | . | . | . | . | . | / | / | / | /
N#Cc1ccsc1NC(=O)C1CCN(C(=O)c2ccc(Cl)cc2)CC1 | . | . | . | . | / | . | / | / | / | /
Cc1ccc(S(=O)(=O)n2nc(-c3ccco3)nc2N)cc1 | . | . | . | / | . | . | / | / | / | /
Cc1cc(NC(=O)COC(=O)c2ccc(OC(F)(F)F)cc2)no1 | / | / | / | / | / | . | / | / | / | /
COc1ccc(C(=O)CC(=O)C(=O)Nc2cc(C)ccc2C)cc1 | . | . | . | . | / | . | / | / | / | /
COc1ccc(NCc2cc(=O)oc3cc(NC(C)=O)ccc23)cc1 | . | . | . | -81 | / | . | . | 88 | . | 93
COc1ccc(CNC(=O)Nc2cc(C)cc(C)c2)cc1 | . | . | . | ? | . | . | . | 96 | . | 97

Bioassay records as filed in PubChem.
